Source: ChEMBL document CHEMBL2413013, “Triplex-forming ability of oligonucleotides containing 1-aryl-1,2,3-triazole nucleobases linked via a two atom-length spacer” (Bioorg Med Chem, 2013)

Columns and labels:
[1] = Binding affinity to hairpin double stranded DNA AT base pair in sodium cacodylate buffer at pH 6.8 assessed as triplex-forming ability measuring melting temperature after by UV melting experiment
How it was run: (§1)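 TFO and hairpin dsDNA target, each strand at 1.89 μM final, in 10 mM sodium cacodylate (pH 6.8) with 100 mM KCl and 50 mM MgCl₂. Annealed in boiling water, then cooled slowly to 5 °C. Melting was followed at 260 nm from 5 to 90 °C at 0.5 °C/min. Tm was taken by the two-point average method, mean of three independent runs.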

[2] = Binding affinity to hairpin double stranded DNA TA base pair in sodium cacodylate buffer at pH 6.8 assessed as triplex-forming ability measuring melting temperature after by UV melting experiment; how it was run: as §1
[3] = Binding affinity to hairpin double stranded DNA CG base pair in sodium cacodylate buffer at pH 6.8 assessed as triplex-forming ability measuring melting temperature after by UV melting experiment; how it was run: as §1
[4] = Binding affinity to hairpin double stranded DNA GC base pair in sodium cacodylate buffer at pH 6.8 assessed as triplex-forming ability measuring melting temperature after by UV melting experiment; how it was run: as §1

With `Cc1cn([C@H]2C[C@H](O[PH](OCCC#N)(OC[C@H]3O[C@@H](n4cc(C)c(=O)[nH]c4=O)C[C@@H]3O[PH](OCCC#N)(OC[C@H]3O[C@@H](n4cc(C)c(=O)[nH]c4=O)C[C@@H]3O[PH](OCCC#N)(OC[C@H]3O[C@@H](n4cc(C)c(=O)[nH]c4=O)C[C@@H]3O[PH](OCCC#N)(OC[C@H]3O[C@@H](n4cc(C)c(=O)[nH]c4=O)C[C@@H]3O[PH](OCCC#N)(OC(C)[C@H]3O[C@@H](N4C=CC(N)=N[C@@H]4O)C[C@@H]3O[PH](OCCC#N)(OC[C@H]3O[C@@H](n4cc(C)c(=O)[nH]c4=O)C[C@@H]3O[PH](OCCC#N)(OC[C@H]3O[C@@H](OCc4cn(-c5ccccc5C(N)=O)nn4)C[C@@H]3OP(=O)(O)OC[C@H]3O[C@@H](n4cc(C)c(=O)[nH]c4=O)C[C@@H]3O[PH](OCCC#N)(OC(C)[C@H]3O[C@@H](n4ccc(N)nc4=O)C[C@@H]3O[PH](OCCC#N)(OC[C@H]3O[C@@H](n4cc(C)c(=O)[nH]c4=O)C[C@@H]3O[PH](OCCC#N)(OC(C)[C@H]3O[C@@H](n4ccc(N)nc4=O)C[C@@H]3O[PH](OCCC#N)(OC[C@H]3O[C@@H](n4cc(C)c(=O)[nH]c4=O)C[C@@H]3O[PH](OCCC#N)(OC(C)[C@H]3O[C@@H](n4ccc(N)nc4=O)C[C@@H]3O[PH](OCCC#N)(OC[C@H]3O[C@@H](n4cc(C)c(=O)[nH]c4=O)C[C@@H]3O)N(C(C)C)C(C)C)N(C(C)C)C(C)C)N(C(C)C)C(C)C)N(C(C)C)C(C)C)N(C(C)C)C(C)C)N(C(C)C)C(C)C)N(C(C)C)C(C)C)N(C(C)C)C(C)C)N(C(C)C)C(C)C)N(C(C)C)C(C)C)N(C(C)C)C(C)C)N(C(C)C)C(C)C)N(C(C)C)C(C)C)[C@@H](CO)O2)c(=O)[nH]c1=O` (some centres undefined) as the compound, how does the Tm [1] read?
The Tm was 18 °C.

What about the Tm [2] of the same compound?
The Tm was 17 °C.

What about the Tm [3] of the same compound?
The Tm was 21 °C.

And the Tm [4]?
Its Tm is 19 °C.
